Folding enthalpy and Tm data for 36 sequences are collected here from the array DNA melting data of Ke et al. (doi:10.1101/2024.01.08.574731).

Data set [1] can be described thus: folding enthalpy; higher = less favourable; fluorescence melt of hairpins on a sequencing array, two-state fit. The conditions noted are these: sodium 0.088 M. Put shortly: (§1)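 Two-state fits, bootstrapped, provided melting temperature and folding enthalpy from Cy3 fluorescence normalised to pre-quench Cy3 and to control constructs. Library hairpins with annealed Cy3 and quencher oligos were imaged on a sequenced MiSeq flow cell in 50 mM Na-HEPES pH 8.0, 25 mM NaCl, at 2.5 °C intervals up to 60 °C. Four replicates were combined with inverse-variance weighting. A 9.35 °C upward shift was applied to fitted temperatures to match UV melts.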

A short description of data set [2]: melting temperature; fluorescence melt of hairpins on a sequencing array, two-state fit, raised by 9.35 °C to match UV melts. The conditions noted are these: sodium 0.088 M. A digest of the protocol: as §1

Turning to GTAACTGGAAACAGTTGC (.(((((....))))).), the folding enthalpy in data set [1] is -26.6 kcal/mol. Moreover, the Tm in data set [2] was 47.4 °C.

Turning to GTAAGACCGAAAGGTTAC (((..(((....)))))), in data set [1], the folding enthalpy was -13.8 kcal/mol. In addition, the Tm in data set [2] worked out at 30.3 °C.

As for GTAAGACGAAAGTCATAC (((.(((....))).))), the folding enthalpy in data set [1] is -20.6 kcal/mol. Further, in data set [2], the Tm amounted to 39.1 °C.

On to GTAAGACGAAAGTCCTAC (((.(((....))).))), for which the folding enthalpy in data set [1] was -15.7 kcal/mol. In addition, the Tm in data set [2] amounted to 34.7 °C.

On to GTAAGCCGAAAGGCATAC (((.(((....))).))), for which the folding enthalpy in data set [1] is -18.4 kcal/mol. Moreover, in data set [2], the Tm came out at 46.6 °C.

On to GTAAGCCGAAAGGCGTAC (((.(((....))).))), for which, in data set [1], the folding enthalpy was -14.1 kcal/mol. Further, the Tm in data set [2] came to 54.4 °C.

GTAAGCGAAAGCTACTAC ((((((....)))..))): the folding enthalpy in data set [1] was -14.1 kcal/mol. The Tm in data set [2] is 47.5 °C.

GTAAGCGAAAGCTCTTAC ((((((....)))..))): the folding enthalpy in data set [1] was -12.7 kcal/mol. For the same sequence, in data set [2], the Tm stood at 33.2 °C.

GTAAGCGAAAGCTGCTAC ((((((....)))..))): the folding enthalpy in data set [1] is -12.7 kcal/mol. Moreover, the Tm in data set [2] was 41 °C.

GTAAGCGAAAGCTGGTAC ((((((....)))..))): the folding enthalpy in data set [1] is -11 kcal/mol. Further, the Tm in data set [2] turned out to be 32.3 °C.

Turning to GTAAGCGAAAGCTTCTAC ((((((....)))..))), the folding enthalpy in data set [1] was -11.2 kcal/mol. In data set [2], the Tm is 33.6 °C.

GTAAGGGGAAACCCTCAC ((.((((....)))).)): the folding enthalpy in data set [1] is -13.7 kcal/mol. The Tm in data set [2] was 30.2 °C.

In the case of GTAAGTCGAAAGACGTAC (((.(((....))).))), the folding enthalpy in data set [1] was -15.2 kcal/mol. The Tm in data set [2] turned out to be 47.1 °C.

GTAAGTGAAAACTTAC ((((((....)))))): the folding enthalpy in data set [1] was -27.4 kcal/mol. For the same sequence, in data set [2], the Tm was determined as 48.7 °C.

For the sequence GTAAGTGGAAACACTCAC ((.((((....)))).)), the folding enthalpy in data set [1] is -15.4 kcal/mol. For the same sequence, the Tm in data set [2] amounted to 32.7 °C.

Regarding GTAAGTGGAAACACTTGC (.(((((....))))).), the folding enthalpy in data set [1] is -26.7 kcal/mol. Further, the Tm in data set [2] is 45 °C.

For GTAAGTGGAAACATTTAC ((((.((....)).)))), the folding enthalpy in data set [1] is -25.6 kcal/mol. For the same sequence, the Tm in data set [2] is 32.3 °C.

Consider GTAATACGAAAGTACTAC (((.(((....))).))), for which, in data set [1], the folding enthalpy is -16.9 kcal/mol. For the same sequence, the Tm in data set [2] is 31.1 °C.

Consider GTAATAGCGAAAGCTTAC (((..(((....)))))), for which the folding enthalpy in data set [1] was -12.6 kcal/mol. Further, in data set [2], the Tm was determined as 30.2 °C.

As to GTAATCCGAAAGGACTAC (((.(((....))).))), the folding enthalpy in data set [1] was -25.6 kcal/mol. The Tm in data set [2] came to 37.9 °C.

With GTAATCGAAAGATGCTAC ((((((....)))..))), the folding enthalpy in data set [1] is -17.3 kcal/mol. The Tm in data set [2] was found to be 30.2 °C.

Turning to GTAATGCCGAAAGGCTAC (((..(((....)))))), in data set [1], the folding enthalpy was -9.18 kcal/mol. Further, the Tm in data set [2] stood at 26.8 °C.

Take GTAATGCGAAAGCAGTAC (((.(((....))).))): the folding enthalpy in data set [1] is -30.6 kcal/mol. Moreover, in data set [2], the Tm was 53.4 °C.

With GTAATGCGAAAGCATAC (((.(((....)))))), the folding enthalpy in data set [1] was -13.3 kcal/mol. In addition, in data set [2], the Tm came out at 46 °C.

As to GTAATGGCGAAAGCCTAC (((..(((....)))))), the folding enthalpy in data set [1] was -7.82 kcal/mol. Also, the Tm in data set [2] came to 31.3 °C.

Take GTAATTGAAAAATTAC ((((((....)))))): in data set [1], the folding enthalpy is -26.2 kcal/mol. In addition, the Tm in data set [2] was determined as 40.3 °C.

For the sequence GTACAAGAAATTGTAC ((((((....)))))), the folding enthalpy in data set [1] is -32.5 kcal/mol. The Tm in data set [2] came out at 45 °C.

GTACAAGGAAACCTGTAC (((((.(....).))))): the folding enthalpy in data set [1] was -26.1 kcal/mol. Besides, the Tm in data set [2] is 38.2 °C.

As for GTACACGAAAGTGAATAC ((((((....)))..))), the folding enthalpy in data set [1] was -10.6 kcal/mol. In addition, the Tm in data set [2] was 28.6 °C.

Regarding GTACACGAAAGTGACTAC ((((((....)))..))), the folding enthalpy in data set [1] was -15.4 kcal/mol. In data set [2], the Tm came to 37.2 °C.

Take GTACACGAAAGTGCTTAC ((((((....)))..))): in data set [1], the folding enthalpy is -11.9 kcal/mol. Further, the Tm in data set [2] was 33.3 °C.

For GTACACGAAAGTGTAC ((((((....)))))), in data set [1], the folding enthalpy was -30.2 kcal/mol. In addition, in data set [2], the Tm was found to be 68.3 °C.

On to GTACACGGAAACGTGTAC (((((((....))))))), for which the folding enthalpy in data set [1] is -37.7 kcal/mol. The Tm in data set [2] came to 63.4 °C.

Take GTACACGGAAACGTGTGC (.(((((....))))).): the folding enthalpy in data set [1] is -27.1 kcal/mol. Moreover, the Tm in data set [2] was determined as 56.2 °C.

GTACACTCGAAAGAGTAC (((..(((....)))))): the folding enthalpy in data set [1] is -13.8 kcal/mol. The Tm in data set [2] is 29.4 °C.

For GTACAGGGAAACCTGCAC ((.((((....)))).)), the folding enthalpy in data set [1] was -22.4 kcal/mol. The Tm in data set [2] stood at 39.7 °C.
